Assay results taken from ChEMBL document CHEMBL6071141, “In vitro and in vivo evaluation of Bombesin-MMAE conjugates for targeted tumour therapy” (Eur J Med Chem, 2024).
pIC50: −log10 of the molar value. Numbered stars: 1 amine (or outer) side, 2 acyl side, 3 side chain; on linkers, the order of the positions; unused ones are H or OH. Bridge positions count the residues as written; N and C are the ends. Square brackets hold non-standard residues; d marks the D form. Peptide text beside a SMILES is read from it. I, II: the chains in the order shown. * marks the point of attachment. Hexanoyl(6-succinimido-3yl) = O=C1CC([*:1])C(=O)N1CCCCCC(=O)[*:2]; Trp(3a,7a-dihydro) = N[C@@H](CC1=CNC2C=CC=CC12)C(=O)O; Dolaproine = CO[C@@H]([C@@H]1CCCN1)[C@@H](C)C(=O)O; X2 = O=C([C@H](CC1=CSC2C=CC=CC12)N[*:1])[*:2]; Dil = CC[C@H](C)[C@H](NC)[C@@H](CC(=O)O)OC; PABC = O=C(OCc1ccc(N[*:1])cc1)[*:2]; X3 = C[C@@H](N*)[C@@H](O)c1ccccc1; Cit = NC(=O)NCCC[C@H](N)C(=O)O; PEG4 = NCCOCCOCCOCCOCCC(=O)O; NMeV = CN[C@H](C(=O)O)C(C)C; Nle = CCCC[C@H](N)C(=O)O

How the values were obtained:
[1] = target: T1, Gastrin-releasing peptide receptor (Homo sapiens, UniProt P30550); test: Displacement of 125 I- [Tyr4] from bombesin receptor 2 in human PC-3 cells assessed as inhibition by radioligand displacement assay; format: cell-based
T1 sequence (P30550 whole entry): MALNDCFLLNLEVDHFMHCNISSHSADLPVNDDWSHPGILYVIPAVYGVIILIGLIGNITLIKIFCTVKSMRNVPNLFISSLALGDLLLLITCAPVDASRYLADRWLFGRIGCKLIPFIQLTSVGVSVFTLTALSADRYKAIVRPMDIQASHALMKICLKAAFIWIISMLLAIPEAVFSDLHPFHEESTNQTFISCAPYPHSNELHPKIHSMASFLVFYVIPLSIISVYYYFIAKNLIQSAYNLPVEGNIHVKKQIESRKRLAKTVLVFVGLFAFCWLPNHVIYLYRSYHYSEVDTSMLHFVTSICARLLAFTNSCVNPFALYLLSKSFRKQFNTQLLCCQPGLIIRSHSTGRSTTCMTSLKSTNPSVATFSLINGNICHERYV
Outline: (§1)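 Competition binding on membrane preparations from PC-3 or MDA-MB-231 cells against ¹²⁵I-[Tyr⁴]-bombesin, with conjugates at 10 μM–10 pM. IC50 was taken as the concentration giving 50 % inhibition of tracer binding.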

[2] = Cytotoxicity against human MDA-MB-231 cells assessed as inhibition of cell growth incubated for 72 hrs and followed by treated with compound continued incubation for further 72 hrs (double treatment) after retreatment of compound by CellTiter 96 aqueous assay; format: toxicity, cell-based
Outline: (§2)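 PC-3 or MDA-MB-231 cells were treated the day after seeding with serial dilutions, from 2000 nM for conjugates and 100 nM for MMAE, for 72 h. Then the assay was stopped, or run 72 h more after a medium change (single) or re-treatment (double). Controls got 0.05 % DMSO. Read-out was MTS absorbance at 490 nm after 90 min. IC50 by non-linear regression; ≥2 experiments, triplicates.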

[3] = Cytotoxicity against human PC-3 cells assessed as inhibition of cell growth incubated for 72 hrs and followed by treated with compound continued incubation for further 72 hrs (double treatment) after retreatment of compound by CellTiter 96 aqueous assay; format: toxicity, cell-based; outline: as §2
[4] = Cytotoxicity against human PC-3 cells assessed as inhibition of cell growth incubated with compound for 72 hrs followed by further incubated for 72 hrs (single treatment) by CellTiter 96 aqueous assay; format: toxicity, cell-based; outline: as §2
[5] = target: T1, Gastrin-releasing peptide receptor; test: Displacement of 125 I- [Tyr4] from bombesin receptor 2 in human MDA-MB-231 cells assessed as inhibition by radioligand displacement assay; format: cell-based; outline: as §1
[6] = Cytotoxicity against human PC-3 cells assessed as inhibition of cell growth incubated for 72 hrs by CellTiter 96 aqueous assay; format: toxicity, cell-based; outline: as §2
[7] = Cytotoxicity against human MDA-MB-231 cells assessed as inhibition of cell growth incubated with compound for 72 hrs followed by further incubated for 72 hrs (single treatment) by CellTiter 96 aqueous assay; format: toxicity, cell-based; outline: as §2
[8] = Cytotoxicity against human cells MDA-MB-231 assessed as inhibition of cell growth incubated for 72 hrs by CellTiter 96 aqueous assay; format: toxicity, cell-based; settings: MDA-MB-231 cells; outline: as §2
[9] = Displacement of 125 I- [Tyr4] from bombesin receptor 1 (unknown origin) assessed as inhibition by radioligand competitive binding assay; parameters: species or system Homo sapiens
[10] = target: T1, Gastrin-releasing peptide receptor; test: Displacement of 125 I- [Tyr4] from bombesin receptor 2 (unknown origin) assessed as inhibition by radioligand competitive binding assay
[11] = target: T2, Bombesin receptor subtype-3 (Homo sapiens, UniProt P32247); test: Displacement of 125 I- [Tyr4] from bombesin receptor 3 (unknown origin) assessed as inhibition by radioligand competitive binding assay
T2 sequence (P32247 whole entry): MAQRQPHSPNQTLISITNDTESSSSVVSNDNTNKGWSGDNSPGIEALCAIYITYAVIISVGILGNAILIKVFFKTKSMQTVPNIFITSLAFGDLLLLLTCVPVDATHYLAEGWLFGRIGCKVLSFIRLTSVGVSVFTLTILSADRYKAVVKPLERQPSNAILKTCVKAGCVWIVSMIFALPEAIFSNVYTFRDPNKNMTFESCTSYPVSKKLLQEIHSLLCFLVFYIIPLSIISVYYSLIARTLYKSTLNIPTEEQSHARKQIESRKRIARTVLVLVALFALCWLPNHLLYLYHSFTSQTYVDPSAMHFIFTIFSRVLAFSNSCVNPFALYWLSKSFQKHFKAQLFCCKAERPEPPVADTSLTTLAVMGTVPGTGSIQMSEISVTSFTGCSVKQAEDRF

Structure (SMILES) | pIC50 [1] | pIC50 [5] | pIC50 [9] | pIC50 [10] | pIC50 [11] | IC50 at 144 h [2] | IC50 at 144 h [3] | IC50 at 144 h [4] | IC50 at 72 h [6] | IC50 at 144 h [7] | IC50 at 72 h [8]
CCCC[C@H](NC(=O)[C@H](CC(C)C)NC(=O)[C@H](Cc1c[nH]cn1)NC(=O)CNC(=O)[C@@H](NC(=O)[C@H](C)NC(=O)[C@H](CC1=CSC2C=CC=CC12)NC(=O)[C@H](CCC(N)=O)NC(=O)[C@H](CC(N)=O)NC(=O)CCOCCOCCOCCOCCNC(=O)[C@H](CSC1CC(=O)N(CCCCCC(=O)N[C@@H](CCC(=O)O)C(=O)NCC(=O)N[C@@H](CCCNC(N)=O)C(=O)Nc2ccc(COC(=O)N(C)[C@H](C(=O)N[C@H](C(=O)N(C)[C@@H]([C@@H](C)CC)[C@@H](CC(=O)N3CCC[C@H]3[C@H](OC)[C@@H](C)C(=O)N[C@H](C)[C@@H](O)c3ccccc3)OC)C(C)C)C(C)C)cc2)C1=O)NC(C)=O)C(C)C)C(N)=O (stereo partly specified) (I: Ac-C[PEG4]NQ[X2]AVGHL[Nle]-NH2 / II: EG[Cit][PABC][NMeV]V[Dil][Dolaproine]-X3; linker I:1-II:N via Hexanoyl(6-succinimido-3yl)) | 7.09 | 7.08 | – | – | – | 217 nM | 165 nM | 216 nM | 782 nM | 268 nM | 1260 nM
CCCC[C@H](NC(=O)[C@H](CC(C)C)NC(=O)[C@H](Cc1c[nH]cn1)NC(=O)CNC(=O)[C@@H](NC(=O)[C@H](C)NC(=O)[C@H](CC1=CNC2C=CC=CC12)NC(=O)[C@H](CCC(N)=O)NC(=O)[C@H](CC(N)=O)NC(=O)CCOCCOCCOCCOCCNC(=O)[C@H](CSC1CC(=O)N(CCCCCC(=O)N[C@@H](CCC(=O)O)C(=O)N[C@H](C(=O)N[C@@H](CCCNC(N)=O)C(=O)Nc2ccc(COC(=O)N(C)[C@H](C(=O)N[C@H](C(=O)N(C)[C@@H]([C@@H](C)CC)[C@@H](CC(=O)N3CCC[C@H]3[C@H](OC)[C@@H](C)C(=O)N[C@H](C)[C@@H](O)c3ccccc3)OC)C(C)C)C(C)C)cc2)C(C)C)C1=O)NC(C)=O)C(C)C)C(N)=O (stereo partly specified) (I: Ac-C[PEG4]NQ[Trp(3a,7a-dihydro)]AVGHL[Nle]-NH2 / II: EV[Cit][PABC][NMeV]V[Dil][Dolaproine]-X3; linker I:1-II:N via Hexanoyl(6-succinimido-3yl)) | 6.99 | 7.01 | – | – | – | 52.7 nM | 12.6 nM | 18.2 nM | 64.1 nM | 60.1 nM | 344 nM
CCCC[C@H](NC(=O)[C@H](CC(C)C)NC(=O)[C@H](Cc1c[nH]cn1)NC(=O)CNC(=O)[C@@H](NC(=O)[C@H](C)NC(=O)[C@H](CC1=CNC2C=CC=CC12)NC(=O)[C@H](CCC(N)=O)NC(=O)[C@H](CC(N)=O)NC(=O)CCOCCOCCOCCOCCNC(=O)[C@H](CSC1CC(=O)N(CCCCCC(=O)N[C@@H](CCC(=O)O)C(=O)NCC(=O)N[C@@H](CCCNC(N)=O)C(=O)Nc2ccc(COC(=O)N(C)[C@H](C(=O)N[C@H](C(=O)N(C)[C@@H]([C@@H](C)CC)[C@@H](CC(=O)N3CCC[C@H]3[C@H](OC)[C@@H](C)C(=O)N[C@H](C)[C@@H](O)c3ccccc3)OC)C(C)C)C(C)C)cc2)C1=O)NC(C)=O)C(C)C)C(N)=O (stereo partly specified) (I: Ac-C[PEG4]NQ[Trp(3a,7a-dihydro)]AVGHL[Nle]-NH2 / II: EG[Cit][PABC][NMeV]V[Dil][Dolaproine]-X3; linker I:1-II:N via Hexanoyl(6-succinimido-3yl)) | 7.08 | 7.10 | – | – | – | 217 nM | 200 nM | 248 nM | 830 nM | 270 nM | 1260 nM

More lines, main results first:

pIC50 [1] | pIC50 [5] | pIC50 [9] | pIC50 [10] | pIC50 [11] | Structure (SMILES) | IC50 at 144 h [2] | IC50 at 144 h [3] | IC50 at 144 h [4] | IC50 at 72 h [6] | IC50 at 144 h [7] | IC50 at 72 h [8]
– | – | < 5.00 | 5.28 | 5.28 | CC(=O)N[C@@H](CS)C(=O)N[C@H](Cc1ccccc1)C(=O)N[C@@H](CCC(N)=O)C(=O)N[C@@H](Cc1c[nH]c2ccccc12)C(=O)N[C@@H](C)C(=O)N[C@H](C(=O)NCCC(=O)N[C@@H](Cc1c[nH]cn1)C(=O)N[C@@H](CC(C)C)[C@@H](O)CC(=O)N[C@@H](CC(C)C)C(N)=O)C(C)C | – | – | – | – | – | –
– | – | < 5.00 | < 5.00 | < 6.00 | CCCC[C@H](NC(=O)C[C@H](O)[C@H](CC(C)C)NC(=O)[C@H](Cc1c[nH]cn1)NC(=O)CCNC(=O)[C@@H](NC(=O)[C@H](C)NC(=O)[C@H](Cc1c[nH]c2ccccc12)NC(=O)[C@H](CCC(N)=O)NC(=O)[C@@H](Cc1ccccc1)NC(C)=O)C(C)C)C(=O)N[C@@H](CS)C(N)=O | – | – | – | – | – | –
– | – | < 5.00 | < 5.00 | 8.00 | CC(=O)N[C@H](Cc1ccccc1)C(=O)N[C@@H](CCC(N)=O)C(=O)N[C@@H](Cc1c[nH]c2ccccc12)C(=O)N[C@@H](C)C(=O)N[C@H](C(=O)NCC(=O)N[C@@H](Cc1c[nH]cn1)C(=O)N[C@@H](CC(C)C)[C@@H](O)CC(=O)N[C@@H](CC(C)C)C(=O)N[C@@H](CS)C(N)=O)C(C)C | – | – | – | – | – | –
– | – | < 5.00 | 7.44 | 5.44 | CC(=O)N[C@@H](CS)C(=O)N[C@H](Cc1ccccc1)C(=O)N[C@@H](CCC(N)=O)C(=O)N[C@@H](Cc1c[nH]c2ccccc12)C(=O)N[C@@H](C)C(=O)N[C@H](C(=O)N(C)CC(=O)N[C@@H](Cc1c[nH]cn1)C(=O)N[C@@H](CC(C)C)[C@@H](O)CC(=O)N[C@@H](CC(C)C)C(N)=O)C(C)C | – | – | – | – | – | –
